This is a sample that favours compounds with a hit; in the whole collection about 2.2% have one here.
FLuc act counter – firefly luciferase counter-screen for stimulation assays | activation factor at 10 µM | P08659 | AID 1027 | 200,000 tested, under 10 active | ATPlite luciferase biochemical, luminescence, 10 min; 0 = ATP-free wells, 1 = DMSO control;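 active means luciferase activation factor, scaled between plate controls, of at least 2 with compound at 10 µM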
Target sequence (P08659 whole entry, looked up): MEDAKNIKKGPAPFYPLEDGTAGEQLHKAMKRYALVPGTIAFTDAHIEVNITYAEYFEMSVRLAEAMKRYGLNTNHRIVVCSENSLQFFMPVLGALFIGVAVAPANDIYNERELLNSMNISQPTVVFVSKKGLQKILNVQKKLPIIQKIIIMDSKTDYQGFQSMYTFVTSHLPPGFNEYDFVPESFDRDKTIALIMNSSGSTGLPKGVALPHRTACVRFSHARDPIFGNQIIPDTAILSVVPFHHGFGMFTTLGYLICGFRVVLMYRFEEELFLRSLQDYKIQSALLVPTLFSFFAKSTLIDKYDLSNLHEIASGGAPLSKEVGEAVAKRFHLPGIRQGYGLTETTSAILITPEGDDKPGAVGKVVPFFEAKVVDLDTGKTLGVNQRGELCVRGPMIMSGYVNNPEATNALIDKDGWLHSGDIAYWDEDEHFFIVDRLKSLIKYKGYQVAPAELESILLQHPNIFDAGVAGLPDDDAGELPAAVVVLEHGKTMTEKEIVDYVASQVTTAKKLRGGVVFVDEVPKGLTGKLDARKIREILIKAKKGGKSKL
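assay system = Luciferase/luciferin detection reagent, cell-free biochemical luciferase assay | also added = ATP substrate | times = 10 min post-reagent at room temperature | measured by = luminescence from luciferase reaction | measure = luciferase activation, seen as luminescence increase over controls | benchmarks = low control with PBS replacing ATP, high control enzyme plus ATP without compound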
STAT3 blocker – inhibitors of IL-6 induced STAT3 signaling; inhibition, % at 5.5 µM; U3A cells, IL-6 STAT3-luciferase reporter, luminescence; host cell line lacks STAT1; AID 862; 190,000 tested, 0.89% active;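 active means inhibition above the mean inhibition across all screened compounds plus 3 SD, cut at about 44% in these data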;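 further: 0% = DMSO only wells and 100% = 100 µM nifuroxazide control wells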
C8 TRAIL sens – caspase-8 TRAIL sensitization | AID 624354 | inhibition (viability loss, TRAIL sensitization), % at 10 µM | 360,000 tested, 1% active | NB7+C8 cells + TRAIL, ATPlite viability luminescence;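 active means compounds causing at least 50% loss of cell viability in the single-dose screen, relative to plate controls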
PPC-1+TRAIL kill – PPC-1 cancer cell killing with TRAIL present. PPC-1 cells + TRAIL, ATPLite viability luminescence. AID 1443. cell killing (% activity), % at 4 µM or 5 µM. 220,000 tested, 0.41% active;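 active means cell killing above 50% in the first pass at 4 µM, then a duplicate retest at 5 µM averaging 50% or more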;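 further: plate controls were cells with TRAIL plus DMSO for no effect and medium-only wells lacking cells for full effect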
HSP90 inh – blocks HSP90-mediated luciferase refolding in reticulocyte lysate; 290,000 tested, 0.91% active; inhibition, % at 5.6 µM; Rabbit reticulocyte lysate, luciferase refolding luminescence, 3 h;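 active means inhibition above the screen-wide mean plus 3 SD, computed separately per campaign, cut at about 16% in these data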;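 further: 0% = DMSO wells and 100% = 60 µM geldanamycin wells; inhibitors lower the luminescence because luciferase stays unfolded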
FLuc inhib CS – inhibits firefly luciferase, flagging false hits in luciferase inhibition screens. P08659. ATPLite firefly luciferase biochemical luminescence, 10 min. inhibition, % at 10 µM. 200,000 tested, 1.5% active. AID 1006;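 active means inhibition above about 50% when tested at 10 µM, limit read from the data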
Active calls of the source: *.

`COc1ccc(C2CC(c3ccc(Br)cc3)=NN2C(=O)CSC2=NN3CCCC(=O)N=C3S2)cc1` (configuration not stated) gave C8 TRAIL sens 93* and HSP90 inh -6.
For COC(=O)c1cc(=O)n(-c2ccccc2)c(=Nc2ccccc2)s1 the results were FLuc act counter 1.1, STAT3 blocker -2, C8 TRAIL sens 5, PPC-1+TRAIL kill 4, HSP90 inh 2 and FLuc inhib CS -13.
`O=C(O)CCC(=O)N1CCN(c2ncccn2)CC1` gave C8 TRAIL sens -2, PPC-1+TRAIL kill 4 and HSP90 inh 4.
For O=C(CN(C1CCCCC1)S(=O)(=O)c1ccc(F)cc1)NCC1CCCO1 (configuration not stated) the results were C8 TRAIL sens 94*.
Oc1ccc(/C=N/NC(=S)N/N=C/c2ccc(O)cc2)cc1 was read as FLuc act counter 0, STAT3 blocker 9, C8 TRAIL sens 5, PPC-1+TRAIL kill 23, HSP90 inh 5 and FLuc inhib CS 96*.
Screening COc1ccc(CC2C(=O)NC(C)C(=O)N(C)C3Cc4ccc(cc4)Oc4cc(ccc4O)CC(C(=O)NC(C)C(=O)NC(C)C(=O)N2C)N(C)C3=O)cc1 (configuration not stated) returned C8 TRAIL sens 66*.
Screening CCCCCC(=O)N1CCCC(c2nc(-c3ccc(OC)cc3)no2)C1 (configuration not stated) returned FLuc act counter 1.1, STAT3 blocker 4, C8 TRAIL sens -6, PPC-1+TRAIL kill 16, HSP90 inh -2 and FLuc inhib CS -8.
CCN(CC)c1ccc2c(c1)oc(=O)c1c(Cl)cc(=O)oc12 was read as FLuc act counter 1, STAT3 blocker -3, C8 TRAIL sens 70*, PPC-1+TRAIL kill 9, HSP90 inh 6 and FLuc inhib CS -3.
Screening CCC1(c2ccc(Cl)cc2)NC(=O)N(CC(=O)N2CCN(C(=O)c3ccco3)CC2)C1=O (configuration not stated) returned C8 TRAIL sens 3.
Screening Cc1ccc(S(=O)(=O)NC2CCCc3ccccc32)cc1C (configuration not stated) returned FLuc act counter 1.1, STAT3 blocker -10, C8 TRAIL sens 5, PPC-1+TRAIL kill -4, HSP90 inh 2 and FLuc inhib CS -7.
`CC(=O)N1CC(C)Sc2ccc(S(=O)(=O)NCc3ccc(Cl)cc3)cc21` (configuration not stated) gave C8 TRAIL sens 17 and HSP90 inh -1.
`CC1=C(C)CC(C(=O)NCc2cccc(Cl)c2)C(C(=O)O)C1` (configuration not stated) gave C8 TRAIL sens 4 and HSP90 inh 0.
`NC(=S)NN=C1c2ccccc2-c2c(F)c(F)c(F)c(F)c21` gave C8 TRAIL sens 71*.
For COc1ccc2nc(N3CCN(C(=O)c4ccc5ncsc5c4)CC3)sc2c1 the results were C8 TRAIL sens 14.
For CC(=O)n1cc(N(C(=O)CCl)c2ccc(C)cc2)c2ccccc21 the results were C8 TRAIL sens 95*, PPC-1+TRAIL kill 38 and HSP90 inh 12.
CNC(=O)c1c(NC(=O)c2ccc(S(=O)(=O)N(C)c3ccccc3)cc2)sc2c1CCN(C(C)C)C2 was read as HSP90 inh 5.
`Cc1ccc(/C=C/C(=O)N2CCc3ccccc32)o1` gave FLuc act counter 0.2, STAT3 blocker 13, C8 TRAIL sens 17, PPC-1+TRAIL kill 0, HSP90 inh 2 and FLuc inhib CS 75*.
For CC(=O)c1ccc(OCC(=O)N2CCCC2c2ccc3c(c2)OCCCO3)cc1 (configuration not stated) the results were C8 TRAIL sens -15.
For CC(=O)Nc1ccc(-c2csc(N/N=C\c3ccncc3)n2)cc1 the results were C8 TRAIL sens 7, PPC-1+TRAIL kill 6 and HSP90 inh 6.
Brc1nc(-c2ccccc2)nc(-c2ccccc2)c1Br was read as C8 TRAIL sens 94*.
Cc1ccc(S(=O)(=O)N2CCN(C(=O)c3ccc(N4CCCCC4)c([N+](=O)[O-])c3)CC2)cc1 was read as C8 TRAIL sens 3 and HSP90 inh 3.
`Cc1ccc2nc(-c3ccc(NC(=O)COC(=O)c4ccc(Br)o4)cc3)sc2c1` gave FLuc act counter 0.7, STAT3 blocker 43*, C8 TRAIL sens 75*, PPC-1+TRAIL kill 50, HSP90 inh 0 and FLuc inhib CS 32.
`Cc1ccc(NCC(=O)Nc2cccc(F)c2)cc1S(=O)(=O)N1CCCCCC1` gave C8 TRAIL sens 16 and HSP90 inh -2.
Screening CCCCNC(=S)N(CCN(CC)CC)Cc1cc2cc3c(cc2[nH]c1=O)OCO3 returned C8 TRAIL sens 1 and HSP90 inh 1.
For O=C1C2C3C=CC(CC3)C2C(=O)N1/N=C/c1ccc(O)cc1 (configuration not stated) the results were FLuc act counter 0.4, STAT3 blocker 2, C8 TRAIL sens 31, PPC-1+TRAIL kill 26, HSP90 inh -2 and FLuc inhib CS 63*.
Screening O=C(Nc1ccc2c(c1)OCO2)Nc1ccccn1 returned FLuc act counter 0.5, STAT3 blocker 16, C8 TRAIL sens 29, PPC-1+TRAIL kill 33, HSP90 inh -2 and FLuc inhib CS 50*.
For COc1cccc(C=Cc2nccc3ccccc23)c1OC the results were C8 TRAIL sens 61*.
Screening Cc1ccc(Cl)cc1NC(=S)NCCCSC1CCCCC1 returned FLuc act counter 1.1, STAT3 blocker 10, C8 TRAIL sens 1, PPC-1+TRAIL kill 15, HSP90 inh 2 and FLuc inhib CS -12.
Cc1cc(/C=N/NC(=O)C(=O)NCc2ccccn2)c(C)n1-c1ccccc1 was read as FLuc act counter 0.4, STAT3 blocker 11, C8 TRAIL sens 33, PPC-1+TRAIL kill 14, HSP90 inh 1 and FLuc inhib CS 58*.
`CC(=O)OCC1=C(C(=O)O)N2C(=O)C(NC(=O)CCn3nc(C(F)(F)F)c(Br)c3C3CC3)C2SC1` (configuration not stated) gave FLuc act counter 1.1, STAT3 blocker -11, C8 TRAIL sens 1, PPC-1+TRAIL kill -24, HSP90 inh 2 and FLuc inhib CS -7.
CN(C)c1ccc(N=Nc2ccccc2C(=O)OCC(=O)N(C)c2ccccc2)cc1 was read as FLuc act counter 0.3, STAT3 blocker -11, C8 TRAIL sens 32, PPC-1+TRAIL kill 33, HSP90 inh 3 and FLuc inhib CS 65*.
Screening COc1cccc(NC(=O)c2ccc(OC(F)(F)F)cc2)c1 returned C8 TRAIL sens 49*.
`CC(C)Oc1ccc(C(=O)NCC(=O)N2CCN(S(=O)(=O)/C=C/c3ccccc3)CC2)cc1` gave C8 TRAIL sens -23.

From PubChem BioAssay
